Measured values as given in ChEMBL document CHEMBL1811774, “Chromone, a privileged scaffold for the development of monoamine oxidase inhibitors” (J Med Chem, 2011).

Legend:
[1] = biological target: T1, Amine oxidase [flavin-containing] A (Homo sapiens, UniProt P21397); test: Inhibition of human MAO-A assessed as inhibition of p-tyramine oxidation to p-hydroxyphenyl-acetaldehyde at 100 uM after 15 mins by fluorimetric method; settings: 0.25 h
T1 sequence (P21397 whole entry): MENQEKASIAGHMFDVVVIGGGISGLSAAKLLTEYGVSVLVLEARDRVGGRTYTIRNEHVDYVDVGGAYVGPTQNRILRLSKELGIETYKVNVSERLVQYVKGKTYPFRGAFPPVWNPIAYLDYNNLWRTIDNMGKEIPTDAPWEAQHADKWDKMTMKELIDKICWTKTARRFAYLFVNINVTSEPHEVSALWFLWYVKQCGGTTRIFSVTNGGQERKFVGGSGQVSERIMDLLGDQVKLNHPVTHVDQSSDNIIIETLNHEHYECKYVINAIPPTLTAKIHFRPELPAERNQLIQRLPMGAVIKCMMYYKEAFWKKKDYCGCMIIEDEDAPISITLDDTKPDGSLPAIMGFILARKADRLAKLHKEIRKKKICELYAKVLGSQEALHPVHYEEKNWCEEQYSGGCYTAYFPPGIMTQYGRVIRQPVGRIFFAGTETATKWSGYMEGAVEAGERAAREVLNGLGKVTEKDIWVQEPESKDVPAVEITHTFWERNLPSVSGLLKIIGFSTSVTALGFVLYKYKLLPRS

[2] = biological target: T2, Amine oxidase [flavin-containing] B (Homo sapiens, UniProt P27338); test: Inhibition of human MAO-B assessed as inhibition of p-tyramine oxidation to p-hydroxyphenyl-acetaldehyde at 100 uM after 15 mins by fluorimetric method; settings: 0.25 h
T2 sequence (P27338 whole entry): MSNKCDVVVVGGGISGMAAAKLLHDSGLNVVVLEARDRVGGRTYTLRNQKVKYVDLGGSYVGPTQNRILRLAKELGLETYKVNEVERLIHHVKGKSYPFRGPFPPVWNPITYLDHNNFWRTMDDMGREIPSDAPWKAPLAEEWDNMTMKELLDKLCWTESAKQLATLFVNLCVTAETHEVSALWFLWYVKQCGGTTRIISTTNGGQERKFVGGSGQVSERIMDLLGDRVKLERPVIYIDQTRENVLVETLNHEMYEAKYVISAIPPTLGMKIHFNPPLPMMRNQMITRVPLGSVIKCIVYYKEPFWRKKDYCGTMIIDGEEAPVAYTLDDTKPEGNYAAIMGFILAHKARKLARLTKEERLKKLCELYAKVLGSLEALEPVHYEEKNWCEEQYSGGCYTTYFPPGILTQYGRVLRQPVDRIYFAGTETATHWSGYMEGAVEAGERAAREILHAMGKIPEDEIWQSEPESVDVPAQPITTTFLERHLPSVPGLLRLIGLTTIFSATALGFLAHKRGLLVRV
Outline: (§1)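 Microsomal recombinant hMAO-A or hMAO-B from baculovirus-infected BTI-TN5B1-4 insect cells. Enzyme was set to oxidize 165 pmol p-tyramine/min (MAO-A 1.1 μg, MAO-B 7.5 μg protein). It was preincubated with compound 15 min at 37 C in 0.05 M sodium phosphate, pH 7.4. Reaction started with final 200 μM Amplex Red, 1 U/mL HRP and 1 mM p-tyramine. H2O2-derived resorufin fluorescence (ex 545/em 590) read over 15 min at 37 C, background-subtracted, against vehicle controls. Highest concentration 100 μM or 1 mM; mean ± SEM, n = 5.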

[3] = biological target: T1, Amine oxidase [flavin-containing] A; test: Inhibition of human MAO-A assessed as inhibition of p-tyramine oxidation to p-hydroxyphenyl-acetaldehyde after 15 mins by fluorimetric method; outline: as §1
[4] = biological target: T2, Amine oxidase [flavin-containing] B; test: Inhibition of human MAO-B assessed as inhibition of p-tyramine oxidation to p-hydroxyphenyl-acetaldehyde after 15 mins by fluorimetric method
Homo sapiens = species on record: Homo sapiens; test: Selectivity index, ratio of IC50 for human MAO-A to IC50 for human MAO-B
[5] = biological target: T2, Amine oxidase [flavin-containing] B; test: Inhibition of human MAO-B assessed as inhibition of p-tyramine oxidation to p-hydroxyphenyl-acetaldehyde at 1 mM after 15 mins by fluorimetric method; settings: 0.25 h, 1000 µM; outline: as §1
[6] = biological target: T2, Amine oxidase [flavin-containing] B; test: Irreversible inhibition of human MAOB expressed assessed as inhibition of p-tyramine oxidation to p-hydroxyphenyl-acetaldehyde at 100 uM measured after repeated washing by centrifugation-ultrafiltration method
Outline: (§2)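 Recombinant hMAO-B preincubated with a single compound concentration for 15 min at 37 C in 0.05 M sodium phosphate, pH 7.4. One aliquot kept at 4 C, unwashed. The rest was ultrafiltered through a 30 kDa membrane (9000g, 20 min, 4 C), resuspended and spun twice more.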

[7] = biological target: T2, Amine oxidase [flavin-containing] B; test: Reversible inhibition of human MAOB expressed assessed as inhibition of p-tyramine oxidation to p-hydroxyphenyl-acetaldehyde at 100 uM measured before repeated washing by centrifugation-ultrafiltration method; outline: as §2

Compound | inhibition (INH) [1] | inhibition (INH) [2] | IC50 [3] [nM] | IC50 [4] [nM] | Ratio IC50 (Homo sapiens) | other results
COc1ccc(NC(=O)c2cc(=O)c3ccccc3o2)cc1OC | Not Active | Not Active |  |  |  | 
O=C(Nc1ccc(OC(F)(F)F)cc1)c1cc(=O)c2ccccc2o1 | Not Active | Not Active |  |  |  | 
COc1ccc(NC(=O)c2coc3ccccc3c2=O)cc1O |  |  | 8340 | 76 | 110 | 
O=C(Nc1ccc(C(F)(F)F)cc1)c1coc2ccccc2c1=O | Not Active |  |  | 110 | > 909 | 
O=C(Nc1ccc(Cl)cc1)c1cc(=O)c2ccccc2o1 | Not Active | Not Active |  |  |  | 
COc1ccc(NC(=O)c2coc3ccccc3c2=O)cc1OC | Not Active |  |  | 2330 | > 43 | 
O=C(Nc1ccccc1)c1cc(=O)c2ccccc2o1 | Not Active | Not Active |  |  |  | 
O=C(Nc1ccc([N+](=O)[O-])cc1)c1coc2ccccc2c1=O |  |  | 11100 | 11800 | 0.94 | 
O=C(Nc1ccc(O)cc1)c1cc(=O)c2ccccc2o1 |  |  | 65200 | 41900 | 1.6 | 
O=C(Nc1ccc([N+](=O)[O-])cc1)c1cc(=O)c2ccccc2o1 | Not Active | Not Active |  |  |  | 
CCCNC(=O)c1coc2ccccc2c1=O | Not Active |  |  | 37700 | > 2.7 | 
O=C(Nc1ccc(OC(F)(F)F)cc1)c1coc2ccccc2c1=O | Not Active |  |  | 1080 | > 93 | 
O=C(NC1CCCCC1)c1coc2ccccc2c1=O | Not Active |  |  | 930 | > 107 | 
O=C(Nc1ccc(O)c(O)c1)c1coc2ccccc2c1=O |  |  | 430 | 160 | 2.7 | 
COc1ccc(NC(=O)c2cc(=O)c3ccccc3o2)cc1O | Not Active | Not Active |  |  |  | 
O=C(NC1CCCCC1)c1cc(=O)c2ccccc2o1 | Not Active |  |  |  |  | inhibition (INH) [5]: Not Active
O=C(Nc1ccc(O)cc1)c1coc2ccccc2c1=O |  |  | 4760 | 64 | 74 | inhibition at 100 µM [6]: 23.5%; inhibition at 100 µM [7]: 60.3%
CCCNC(=O)c1cc(=O)c2ccccc2o1 | Not Active |  |  |  |  | inhibition (INH) [5]: Not Active
O=C(Nc1ccc(O)c(O)c1)c1cc(=O)c2ccccc2o1 |  |  | 190 | 2660 | 0.071 | 
O=C(Nc1ccc(C(F)(F)F)cc1)c1cc(=O)c2ccccc2o1 | Not Active | Not Active |  |  |  | 
